Measurements as given in ChEMBL document CHEMBL1152631, “Design, synthesis, and preliminary studies of the activity of novel derivatives of N-cinnamoyl-L-aspartic acid as inhibitors of aminopeptidase N/CD13” (Bioorg Med Chem, 2009).

Legend:
Aminopeptidase N = molecular target: T1, Aminopeptidase N (Sus scrofa, UniProt P15145); assay: Inhibition of porcine kidney microsome APN assessed as L-Leu-p-nitroanilide hydrolysis
T1 sequence (P15145 whole entry): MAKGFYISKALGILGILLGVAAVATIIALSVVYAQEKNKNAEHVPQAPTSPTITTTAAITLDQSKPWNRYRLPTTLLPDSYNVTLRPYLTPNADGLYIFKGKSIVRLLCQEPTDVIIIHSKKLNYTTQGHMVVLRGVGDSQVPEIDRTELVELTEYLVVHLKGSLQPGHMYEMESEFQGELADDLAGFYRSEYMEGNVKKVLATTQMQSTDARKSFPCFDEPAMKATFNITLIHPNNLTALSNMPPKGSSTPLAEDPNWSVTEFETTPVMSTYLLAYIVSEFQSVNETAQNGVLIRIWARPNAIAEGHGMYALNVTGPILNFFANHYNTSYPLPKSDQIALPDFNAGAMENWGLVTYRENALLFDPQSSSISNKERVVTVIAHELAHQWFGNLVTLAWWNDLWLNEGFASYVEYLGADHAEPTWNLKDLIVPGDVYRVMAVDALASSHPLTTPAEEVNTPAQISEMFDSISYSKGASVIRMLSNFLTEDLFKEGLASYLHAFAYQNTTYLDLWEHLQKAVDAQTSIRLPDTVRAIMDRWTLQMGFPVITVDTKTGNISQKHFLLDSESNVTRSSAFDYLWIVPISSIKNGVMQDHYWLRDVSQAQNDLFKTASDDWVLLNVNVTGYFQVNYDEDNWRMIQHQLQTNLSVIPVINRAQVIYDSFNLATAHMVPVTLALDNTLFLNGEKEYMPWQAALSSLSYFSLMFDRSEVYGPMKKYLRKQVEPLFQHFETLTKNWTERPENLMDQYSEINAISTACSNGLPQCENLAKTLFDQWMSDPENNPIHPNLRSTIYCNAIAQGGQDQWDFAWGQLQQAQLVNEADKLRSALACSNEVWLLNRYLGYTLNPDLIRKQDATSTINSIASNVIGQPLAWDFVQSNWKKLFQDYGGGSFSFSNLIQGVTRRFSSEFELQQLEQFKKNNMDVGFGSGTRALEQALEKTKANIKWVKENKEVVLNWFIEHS
In short: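 Porcine kidney microsomal aminopeptidase, 4 mg/ml final, in PBS pH 7.2 at 37 °C. Inhibitor solutions made in assay buffer and adjusted to pH 7.5, preincubated with enzyme 30 min at room temperature.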

[1] = molecular target: 72 kDa type IV collagenase (Homo sapiens, UniProt P08253); assay: Inhibition of MMP2
72 kDa type IV collagenase, sequence (P08253 whole entry): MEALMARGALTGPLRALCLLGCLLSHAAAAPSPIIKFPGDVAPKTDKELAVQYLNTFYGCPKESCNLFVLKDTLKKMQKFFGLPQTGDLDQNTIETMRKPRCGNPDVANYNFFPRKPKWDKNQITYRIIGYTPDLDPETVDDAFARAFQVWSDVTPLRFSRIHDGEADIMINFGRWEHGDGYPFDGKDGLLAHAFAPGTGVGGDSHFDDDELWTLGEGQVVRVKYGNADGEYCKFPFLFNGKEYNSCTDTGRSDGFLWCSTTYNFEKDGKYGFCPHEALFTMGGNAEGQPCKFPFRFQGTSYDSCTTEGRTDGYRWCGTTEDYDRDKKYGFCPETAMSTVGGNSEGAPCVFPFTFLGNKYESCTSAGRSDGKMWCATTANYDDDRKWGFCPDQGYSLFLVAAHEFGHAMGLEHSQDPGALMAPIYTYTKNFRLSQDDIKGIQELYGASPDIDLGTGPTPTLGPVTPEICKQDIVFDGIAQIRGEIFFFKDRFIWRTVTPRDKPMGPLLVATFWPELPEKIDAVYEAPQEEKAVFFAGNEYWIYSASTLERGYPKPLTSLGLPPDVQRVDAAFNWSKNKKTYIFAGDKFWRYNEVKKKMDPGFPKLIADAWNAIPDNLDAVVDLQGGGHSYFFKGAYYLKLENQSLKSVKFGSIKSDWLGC
In short: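 Gelatinase A (MMP-2) with synthetic substrate and inhibitor in sodium borate (50 mmol/l, pH 8.5), incubated 30 min at 37 °C. Then 0.03% TNBS added for a further 20 min and absorbance read at 450 nm.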

HL-60 = assay: Antiproliferative activity against human HL60 cells after 48 hrs by MTT assay; type: functional, cell-based; conditions: HL-60, 48 h
In short: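 HL-60 cells kept in RPMI1640 with 10% FBS at 37 °C, 5% CO2. Seeded 10,000 cells per well, grown 4 h, then exposed to 1600, 800, 400, 200 or 100 µg/ml for 48 h. Added 0.5% MTT, incubated 4 h, dissolved formazan in DMSO and read OD at 570 nm. Mean and SE of five independent experiments.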

| Structure (SMILES) | IC50 (Aminopeptidase N) | IC50 [1] | IC50 (HL-60) |
| --- | --- | --- | --- |
| CCCCCCCCNC(=O)C[C@@H](NC(=O)/C=C/c1ccccc1)C(=O)O | 232 µM | > 1000 µM | – |
| O=C(/C=C/c1ccccc1)N[C@H](CC(=O)NCc1ccccc1)C(=O)O | 207 µM | – | – |
| CCCCNC(=O)C[C@@H](NC(=O)/C=C/c1ccccc1)C(=O)NO | 11.1 µM | 232 µM | 780 µM |
| O=C(/C=C/c1ccccc1)N[C@H](CC(=O)Nc1cccc(Cl)c1)C(=O)NO | 1210 µM | > 1000 µM | – |
| CC(C)C[C@H](NC(=O)[C@@H](O)[C@H](N)Cc1ccccc1)C(=O)O [UBENIMEX] | – | – | 920 µM |
| CC(C)NC(=O)C[C@@H](NC(=O)/C=C/c1ccccc1)C(=O)O | 2200 µM | – | – |
| CCCCCCNC(=O)C[C@@H](NC(=O)/C=C/c1ccccc1)C(=O)NO | 18.1 µM | 179 µM | – |
| O=C(/C=C/c1ccccc1)N[C@H](CC(=O)Nc1cccc([N+](=O)[O-])c1)C(=O)NO | 1440 µM | > 1000 µM | – |
| CCCCCCCCCCCCNC(=O)C[C@@H](NC(=O)/C=C/c1ccccc1)C(=O)O | 962 µM | – | – |
| O=C(/C=C/c1ccccc1)N[C@H](CC(=O)Nc1ccc([N+](=O)[O-])cc1)C(=O)NO | 189 µM | – | – |
| O=C(/C=C/c1ccccc1)N[C@H](CC(=O)Nc1ccc([N+](=O)[O-])cc1)C(=O)O | 273 µM | – | – |
| CCCCCNC(=O)C[C@@H](NC(=O)/C=C/c1ccccc1)C(=O)O | 204 µM | – | – |
| CCCCCCCCCCCCNC(=O)C[C@@H](NC(=O)/C=C/c1ccccc1)C(=O)NO | 438 µM | > 1000 µM | – |
| CCCNC(=O)C[C@@H](NC(=O)/C=C/c1ccccc1)C(=O)NO | 36 µM | 131 µM | – |
| O=C(/C=C/c1ccccc1)N[C@H](CC(=O)Nc1ccc(Cl)cc1)C(=O)NO | 192 µM | 197 µM | – |
| O=C(/C=C/c1ccccc1)N[C@H](CC(=O)NCc1ccccc1)C(=O)NO | 65.1 µM | – | – |
| CCCNC(=O)C[C@@H](NC(=O)/C=C/c1ccccc1)C(=O)O | 9110 µM | – | – |
| CCCCNC(=O)C[C@@H](NC(=O)/C=C/c1ccccc1)C(=O)O | 190 µM | – | – |
| O=C(/C=C/c1ccccc1)N[C@H](CC(=O)Nc1cccc(Cl)c1)C(=O)O | 719 µM | – | – |
| O=C(/C=C/c1ccccc1)N[C@H](CC(=O)Nc1ccc(Cl)cc1)C(=O)O | 349 µM | – | – |
| O=C(/C=C/c1ccccc1)N[C@H](CC(=O)Nc1cccc([N+](=O)[O-])c1)C(=O)O | 1780 µM | > 1000 µM | – |
| O=C(/C=C/c1ccccc1)N[C@H](CC(=O)Nc1ccccc1Cl)C(=O)O | 263 µM | – | – |
| O=C(/C=C/c1ccccc1)N[C@H](CC(=O)Nc1cccc2ccccc12)C(=O)O | 739 µM | > 1000 µM | – |
| CCCCCCCCNC(=O)C[C@@H](NC(=O)/C=C/c1ccccc1)C(=O)NO | 18.5 µM | – | – |
| O=C(/C=C/c1ccccc1)N[C@H](CC(=O)Nc1ccccc1)C(=O)O | 232 µM | > 1000 µM | – |
| CC(C)NC(=O)C[C@@H](NC(=O)/C=C/c1ccccc1)C(=O)NO | 65.9 µM | – | – |
| CCCCCNC(=O)C[C@@H](NC(=O)/C=C/c1ccccc1)C(=O)NO | 17.4 µM | 197 µM | – |
| O=C(/C=C/c1ccccc1)N[C@H](CC(=O)Nc1cccc2ccccc12)C(=O)NO | 2050 µM | – | – |
| O=C(/C=C/c1ccccc1)N[C@H](CC(=O)Nc1ccccc1)C(=O)NO | 115 µM | – | – |
| O=C(/C=C/c1ccccc1)N[C@H](CC(=O)Nc1ccccc1Cl)C(=O)NO | 86.6 µM | > 1000 µM | – |
